Laboratory results reported in ChEMBL document CHEMBL4052614, “Novel 3',5'-diprenylated chalcones inhibited the proliferation of cancer cells in vitro by inducing cell apoptosis and arresting cell cycle phase” (Eur J Med Chem, 2017).
Active and inactive are the calls of the source. No cut-off for these calls is given here.

Test system: PC-3
Test: Growth inhibition of human PC3 cells at 5 umol/L after 48 hrs by MTT assay relative to control
Format: functional
Conditions: PC-3, 48 h, read-out: GI
Method in brief: (§1)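 Cells kept in DMEM/10% FBS at 37 °C, 5% CO2, seeded at 4×10^3–8×10^3 cells/well, 24 h attachment, then 48 h with compound at 5 µmol/L. MTT (5 mg/mL solution) added for 4 h at 37 °C, formazan taken up in DMSO, A490 read. Percent inhibition as mean ± SD of three independent experiments. Doxorubicin as positive control.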

| SMILES | inhibition of growth at 5 µM [%] |
| --- | --- |
| COc1cc(/C=C/C(=O)c2cc(CC=C(C)C)c(OC)c(CC=C(C)C)c2O)ccc1OC(=O)c1cccnc1 | 23 |
| COc1cc(/C=C/C(=O)c2cc(CC=C(C)C)c(OC)c(CC=C(C)C)c2O)ccc1OC(=O)Cc1cc2ccccc2[nH]1 | 29.9 |
| COc1cc(/C=C/C(=O)c2cc(CC=C(C)C)c(OC)c(CC=C(C)C)c2O)ccc1OC(=O)c1ccc(C)s1 | 19.2 |
| COc1ccc(/C=C/C(=O)c2cc(CC=C(C)C)c(OC)c(CC=C(C)C)c2O)cc1OC | 10.6 |
| CCOc1cc(/C=C/C(=O)c2cc(CC=C(C)C)c(OC)c(CC=C(C)C)c2O)ccc1O | 25.6 |
| CCOc1cc(/C=C/C(=O)c2cc(CC=C(C)C)c(OC)c(CC=C(C)C)c2O)ccc1OC(=O)c1ccc(Cl)s1 | 34.3 |

Test system: MDA-MB-231
Test: Growth inhibition of human MDA-MB-231 cells at 5 umol/L after 48 hrs by MTT assay relative to control
Format: functional
Conditions: not given
Method in brief: as §1

| SMILES | growth inhibition (GI) |
| --- | --- |
| COc1cc(/C=C/C(=O)c2cc(CC=C(C)C)c(OC)c(CC=C(C)C)c2O)ccc1OC(=O)c1cccnc1 | inactive |
| CCOc1cc(/C=C/C(=O)c2cc(CC=C(C)C)c(OC)c(CC=C(C)C)c2O)ccc1OC(=O)c1ccc(Cl)s1 | inactive |

Same assay, conditions: MDA-MB-231, 48 h, read-out: GI

| SMILES | inhibition of growth at 5 µM [%] |
| --- | --- |
| COc1cc(/C=C/C(=O)c2cc(CC=C(C)C)c(OC)c(CC=C(C)C)c2O)ccc1OC(=O)Cc1cc2ccccc2[nH]1 | 28.3 |
| COc1cc(/C=C/C(=O)c2cc(CC=C(C)C)c(OC)c(CC=C(C)C)c2O)ccc1OC(=O)c1ccc(C)s1 | 19.6 |
| COc1ccc(/C=C/C(=O)c2cc(CC=C(C)C)c(OC)c(CC=C(C)C)c2O)cc1OC | 19 |
| CCOc1cc(/C=C/C(=O)c2cc(CC=C(C)C)c(OC)c(CC=C(C)C)c2O)ccc1O | 33.5 |

Test system: K562
Test: Growth inhibition of human K562 cells at 5 umol/L after 48 hrs by MTT assay relative to control
Format: functional
Conditions: not given
Method in brief: as §1

| SMILES | growth inhibition (GI) |
| --- | --- |
| COc1cc(/C=C/C(=O)c2cc(CC=C(C)C)c(OC)c(CC=C(C)C)c2O)ccc1OC(=O)c1cccnc1 | inactive |
| COc1cc(/C=C/C(=O)c2cc(CC=C(C)C)c(OC)c(CC=C(C)C)c2O)ccc1OC(=O)Cc1cc2ccccc2[nH]1 | inactive |
| CCOc1cc(/C=C/C(=O)c2cc(CC=C(C)C)c(OC)c(CC=C(C)C)c2O)ccc1OC(=O)c1ccc(Cl)s1 | inactive |

Same assay, conditions: K562, 48 h, read-out: GI

| SMILES | inhibition of growth at 5 µM [%] |
| --- | --- |
| COc1cc(/C=C/C(=O)c2cc(CC=C(C)C)c(OC)c(CC=C(C)C)c2O)ccc1OC(=O)c1ccc(C)s1 | 6.3 |
| COc1ccc(/C=C/C(=O)c2cc(CC=C(C)C)c(OC)c(CC=C(C)C)c2O)cc1OC | 7.5 |
| CCOc1cc(/C=C/C(=O)c2cc(CC=C(C)C)c(OC)c(CC=C(C)C)c2O)ccc1O | 10.2 |

Test system: HEL
Test: Growth inhibition of HEL cells at 5 umol/L after 48 hrs by MTT assay relative to control
Format: functional
Conditions: Homo sapiens
Method in brief: as §1

| SMILES | growth inhibition (GI) |
| --- | --- |
| COc1cc(/C=C/C(=O)c2cc(CC=C(C)C)c(OC)c(CC=C(C)C)c2O)ccc1OC(=O)Cc1cc2ccccc2[nH]1 | inactive |
| COc1cc(/C=C/C(=O)c2cc(CC=C(C)C)c(OC)c(CC=C(C)C)c2O)ccc1OC(=O)c1ccc(C)s1 | inactive |
| COc1ccc(/C=C/C(=O)c2cc(CC=C(C)C)c(OC)c(CC=C(C)C)c2O)cc1OC | inactive |
| CCOc1cc(/C=C/C(=O)c2cc(CC=C(C)C)c(OC)c(CC=C(C)C)c2O)ccc1OC(=O)c1ccc(Cl)s1 | inactive |

Same assay, conditions: Homo sapiens, read-out: GI

| SMILES | inhibition of growth at 5 µM [%] |
| --- | --- |
| COc1cc(/C=C/C(=O)c2cc(CC=C(C)C)c(OC)c(CC=C(C)C)c2O)ccc1OC(=O)c1cccnc1 | 5.7 |
| CCOc1cc(/C=C/C(=O)c2cc(CC=C(C)C)c(OC)c(CC=C(C)C)c2O)ccc1O | 12.7 |
